MC4R antagonist – blocks human MC4R cAMP signaling; P32245; MC4R-expressing cells, MTII-stimulated cAMP, LANCE TR-FRET; inhibition, % at 6.5 µM; 360,000 tested, 0.48% active;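 active means inhibition above its plate's cutoff, the mean of tested wells on that plate plus 3 SD, cut at about 29% in these data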
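Assay system: U2OS cells stably expressing human melanocortin 4 receptor (MC4R) / Dosing: 6.5 µM / Timing: compound 30 min, challenge 1 h, detection 1 h / Measured by: Eu-cAMP/anti-cAMP TR-FRET, emission 671 nm / Replicates: singlicate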
PREPL inhibitor – human PREPL enzyme inhibition | recombinant PREPL, fluorescence polarization activity-based probe | inhibition, % at 5.96 µM | 320,000 tested, 0.68% active; in the data active means inhibition above about 43%
Hep lipid drop – hepatic lipid droplet formation modulation | 240,000 tested, 0.4% active | AID 1656 | inhibition, % at 6.5 µM | AML12 mouse hepatocytes, oleate lipid droplets, BODIPY imaging;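 active means lipid droplet intensity inhibited by at least 50%, with more than 500 cells counted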
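Material – AML12 mouse liver cells · Also added – oleate loading, 100 µM · Compound dosing – 6.5 µM single-point dosing · Times – overnight treatment with compound plus oleate · Measured by – fluorescence imaging, 20x objective, two fields per well · Read-out – percent inhibition of filter-corrected integrated lipid droplet intensity per well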
MC4R ag barr – agonists of human melanocortin 4 receptor (MC4R) beta-arrestin; U2OS MC4R beta-arrestin complementation, luminescence; percent of melanotan II response, DMSO zero; activation, % at 8.9 µM; 360,000 tested, 0.98% active; AID 540308;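 active means activation above a per-plate cutoff, the mean activation of sample wells on that plate plus 3 SD, cut at about 8% in these data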
NTR1 agonist – activates human neurotensin receptor 1; activation, % at 20 µM; NTR1-U2OS beta-arrestin-GFP spot imaging, agonist mode; 330,000 tested, 0.17% active; P30989; AID 493036;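 active means activation at or above 40% of the spot to cytoplasm intensity ratio, with at least 20 cells analyzed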
Target sequence (P30989 whole entry, looked up): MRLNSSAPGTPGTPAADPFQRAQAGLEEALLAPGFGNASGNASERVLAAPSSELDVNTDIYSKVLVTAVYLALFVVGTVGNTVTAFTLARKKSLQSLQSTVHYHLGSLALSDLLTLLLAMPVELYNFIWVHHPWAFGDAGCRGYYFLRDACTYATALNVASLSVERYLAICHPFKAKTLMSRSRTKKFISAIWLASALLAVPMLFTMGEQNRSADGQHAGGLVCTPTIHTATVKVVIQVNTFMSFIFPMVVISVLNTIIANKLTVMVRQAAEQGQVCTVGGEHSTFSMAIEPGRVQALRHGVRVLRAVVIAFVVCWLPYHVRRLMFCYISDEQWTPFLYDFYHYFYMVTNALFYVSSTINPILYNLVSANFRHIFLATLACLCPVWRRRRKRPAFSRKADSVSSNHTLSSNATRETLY
m5-HT2A agonist – agonists of mouse serotonin 5-HT2A receptor (HTR2A); CHO-K1 mHTR2A beta-arrestin complementation, luminescence; percent of 30 µM serotonin response; 360,000 tested, 0.66% active; AID 624169; activation, % at 7.6 µM; P35363;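 active means activation above a run cutoff, the mean activation of all tested compounds plus 3 SD, cut at about 14% in these data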
MC4R barr conf – human MC4R beta-arrestin agonism confirmation | U2OS MC4R beta-arrestin recruitment, luminescence; scaled DMSO 0%, Melanotan II 100% | 2,400 tested, 31% active | activation, % at 8.9 µM | shares compounds with MC4R ag barr;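 active means mean activation across replicates above the hit cutoff set in the earlier primary screen, cut at about 8% in these data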
MOR-DOR barr ag – OPRM1-OPRD1 heterodimer agonism counter-screen | shares compounds with MC4R ag barr | U2OS PathHunter beta-arrestin, beta-gal luminescence; percent of deltorphin B response, DMSO zero | activation, % at 9.2 µM | 2,400 tested, 5.8% active;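 active means mean activation across replicates exceeds the hit threshold derived in the earlier primary screen, cut at about 18% in these data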
Numbers stand for hits; - = inactive; . = not tested or not shown. Rows were chosen to be rich in hits. Some 2.7% of all compounds tested hit in one or more screens of this group.

SMILES	MC4R antagonist	PREPL inhibitor	Hep lipid drop	MC4R ag barr	NTR1 agonist	m5-HT2A agonist	MC4R barr conf	MOR-DOR barr ag
Cc1cc(NC(=O)CCCOc2ccc(Cl)cc2Cl)no1	-	-	-	17	-	-	-	-
Cc1nn(C(C)C(=O)NCc2ccco2)c(=O)c2nn(-c3ccccc3)c(C)c12 (stereo unspecified)	-	-	-	-	-	-	.	.
CCOC(=O)C1=C(N)c2ccccc2CC1C(C)C (stereo unspecified)	-	-	-	10.6	-	-	-	-
CC(C)(C)[C@@H]1C=C(C(=O)N2CCN(Cc3ccc4c(c3)OCO4)CC2)O[C@H](OCc2ccc(CO)cc2)C1	-	-	-	-	-	-	.	.
O=S(=O)(c1ccc2nc(-c3ccccc3)[nH]c2c1)N1CCN(c2ccc(Cl)cc2)CC1	-	-	-	10.7	-	-	-	-
OCCN(CCO)c1ccc(C(c2ccccc2Cl)c2ccc(N(CCO)CCO)cc2Cl)c(Cl)c1	-	-	-	14.5	-	-	9.6	-
Fc1ccc(CSc2ccc(-c3ccc4c(c3)OCO4)nn2)cc1	-	-	-	10.9	-	-	-	-
O=C(Nc1ccc(Cl)cc1Cl)NC1CCN(S(=O)(=O)c2ccc(F)cc2)CC1	-	-	-	-	-	-	.	.
C[C@H](NC(=O)c1nc[nH]c1C(=O)N[C@@H](C)C(=O)OC(C)(C)C)C(=O)OCc1ccccc1	-	-	-	-	-	-	.	.
Cc1ccc(C(=O)COC(=O)c2ccc(O)cc2)cc1	-	-	-	-	-	-	.	.
O=C1OCC/C1=C1/NCCNC1=O	-	.	.	-	.	-	.	.
S=C(Nc1ccccc1)N1CCn2c1nc1ccccc12	-	-	.	24	-	-	-	.
Cc1ccc(NC(=O)C2CC(=O)N(CCc3ccccc3)C2)c(C)c1 (stereo unspecified)	-	-	-	-	-	-	.	.
C[C@@H]1NC(=O)[C@H](CCC(N)=O)NC(=O)c2cc([N+](=O)[O-])cc(I)c2NCCC[C@@H](C(N)=O)NC1=O	-	-	-	-	-	-	.	.
COC(=O)[C@@H]1C[C@@]2(O)[C@@H](O)[C@@H](O)[C@@H](O)C[C@H]2N1Cc1ccc(C(F)(F)F)cc1	-	-	-	-	-	-	.	.
COCCNC(=O)Cn1nc(-c2ccccc2F)ccc1=O	-	.	.	-	-	-	.	.
N#C/C(=C\c1ccc[nH]1)C(=O)Nc1ccccc1Cl	-	-	-	11.8	-	-	-	-
CCN(Cc1nc(-c2ccccc2)no1)C(=O)c1ccco1	-	-	-	-	-	-	.	.
O=C(Nc1ccc(C(F)(F)F)cc1-c1ccccc1)c1ccccc1	-	-	-	12.9	-	-	-	-
COc1ccc(NC(=O)/C(C#N)=C/c2ccc[nH]2)c(OC)c1	-	-	-	10.5	-	-	-	-
CCN1C(c2ccccc2)=C(c2ccccc2)S/C1=C\C=C1/SC(=S)N(C)C1=O	-	-	.	-	-	-	.	.
COC(=O)N/N=C\c1cc2c(cc1Br)OCO2	-	-	-	-	-	-	.	.
COc1ccc(NC(=O)C(c2ccccc2)N2CCN(c3ccccn3)CC2)cc1Cl (stereo unspecified)	-	-	-	-	-	-	.	.
Cc1cc(NC(=O)CSc2ccc(Cl)cc2)no1	-	-	-	-	-	-	.	.
Cc1sc(NC(=O)CSc2nnc(COc3ccc(Cl)cc3)n2C)c(C#N)c1C	-	-	.	11	-	-	-	-
Cc1cc(C)cc(SCc2noc(C(=O)NCCN(C)C)c2C(=O)NCCN(C)C)c1	-	-	.	-	-	-	.	.
CC(C)c1ccc(NC(=O)CSc2ncccc2C(=O)Oc2cccc([N+](=O)[O-])c2)cc1	-	-	-	20	-	-	17	-
COc1ccc(CN2CCn3ncc(C(=O)Nc4cc(C)cc(C)c4)c3C2=O)cc1	-	-	.	31.7	-	-	-	-
COc1ccc(C(=O)OCC(=O)NC(=O)Nc2ccccc2F)c(OC)c1	-	-	.	24.6	-	-	-	-
Cc1ccc(NC(=O)N2CCc3ccccc3C2)c(C)c1	-	-	-	-	-	-	.	.

Screening results deposited in PubChem by several laboratories.
